As a reminder, the IC50 is the point on the concentration scale where inhibition reaches its midpoint.

SMILES strings stand for the structures. ≈ marks a conversion by molar mass, not a printed value. Where only a bound is given, the exact number is not on record here.

The text below walks through data of ChEMBL document CHEMBL1124508, “E-ring desoxy analogues of etoposide” (J Med Chem, 1989).

Test [1] concerns Mus musculus. The experiment in a line: Percent median survival time (T/C) of mice when administered intraperitoneally at dose 20 mg/kg. Type of test: functional. As to conditions: route intraperitoneal. Put shortly:
(§1)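 P388 leukemia-bearing mice given drug ip on days 1 and 5, with dose expressed per injection. T/C is the median survival time of treated mice as a percent of saline-treated controls. Long-term survivors are mice alive out of total on day 30, when the experiment ended.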

Test [2] is described as follows: Inhibitory selectivity against HCT/VP35 and HCT116 cell growth after 72 hours. It is filed as functional, HCT-116. Put shortly: (§2)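 Ratio of the HCT/VP35 IC50 to the HCT-116 IC50, as a measure of overcoming acquired etoposide resistance. The IC50 is the dose giving 50% growth reduction after 72 h versus controls, read by crystal violet or XTT stain. Values are averages of at least two runs.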

In test [3] the test system is HCT-116. The experiment in a line: In vitro inhibitory concentration against etoposide sensitive HCT116 cell growth after 72 hours. As to conditions: Homo sapiens, HCT-116, 72 h. It is filed as functional, cell-based. Put shortly:
(§3)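 Panel of human colon lines (HCT-116, etoposide sensitive; HCT/VP35, acquired-resistant; MOSER, inherently resistant) and mouse melanoma B16-F10. Viability is read by crystal violet protein stain, or by XTT vital stain for some HCT/VP35 and HCT-116 runs. IC50 is the dose reducing cell growth by 50% after 72 h versus controls. Values are averages of at least two runs.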

The species named for test [4] is Homo sapiens. The test can be described thus: In vitro inhibitory concentration against MOSER cell growth after 72 hours. Type of test: functional. The gist of the method: as §3
Test [5] relates to Mus musculus. The test can be described thus: Percent median survival time (T/C) of mice when administered intraperitoneally at dose 40 mg/kg. The following applies: route intraperitoneal. It is filed as functional. The gist of the method:
as §1

Test [6] relates to HCT cell line. The experiment in a line: In vitro inhibitory concentration against etoposide resistant HCT/VP35 cell growth after 72 hours. Type of test: functional, cell-based. The following applies: Homo sapiens. The gist of the method: as §3
The subject of test [7] is B16-F10. The experiment in a line: In vitro inhibitory concentration against B16-F10 cell growth after 72 hours. The following applies: Mus musculus, B16-F10, 72 h. It is filed as functional, cell-based. Put shortly: as §3
Test [8] relates to Mus musculus. The test can be described thus: Percent median survival time (T/C) of mice when administered intraperitoneally at dose 120 mg/kg. The following applies: route intraperitoneal. It is filed as functional. Put shortly:
as §1

Test [9] concerns Mus musculus. The test can be described thus: Anti-P388 Leukemia activity administered 30 mg/kg intraperitoneally, expressed as percent of the median survival time. It is filed as functional. As to conditions: route intraperitoneal. The gist of the method: as §1
The species entered for test [10] is Homo sapiens. The experiment in a line: The inhibition concentration of MOSER cell growth after 72 hours. Type of test: functional. The gist of the method: as §3
Test [11] concerns Mus musculus. The test can be described thus: Anti-P388 Leukemia activity administered 150 mg/kg intraperitoneally, expressed as percent of the median survival time. It is filed as functional. The following applies: route intraperitoneal. The gist of the method: as §1
In test [12] the test system is B16-F10. The test can be described thus: The inhibition concentration of B16-F10 cell growth after 72 hours. The following applies: Mus musculus, B16-F10, 72 h. Type of test: functional, cell-based. The gist of the method: as §3
Test [13] deals with HCT cell line. The test can be described thus: The inhibition concentration against etoposide resistant HCT/VP35 cell growth after 72 hours. As to conditions: Homo sapiens. It is filed as functional, cell-based. Put shortly:
as §3

Test [14] deals with Mus musculus. The experiment in a line: Maximum percent median survival time of mice when administered intraperitoneally at dose 60 mg/kg. Type of test: functional. The following applies: route intraperitoneal.
In test [15] the test system is Mus musculus. The experiment in a line: Percent median survival time (T/C) of mice when administered intraperitoneally at dose 80 mg/kg. As to conditions: route intraperitoneal. Type of test: functional. The gist of the method:
as §1

In test [16] the test system is Mus musculus. The experiment in a line: Number of long time survivors (mice alive/total) when administered intraperitoneally at dose 80 mg/kg when tested in 4 mice. It is filed as functional. The following applies: route intraperitoneal. Put shortly:
as §1

Test [17] has as its system Mus musculus. The test can be described thus: Number of long time survivors (mice alive/total) when administered intraperitoneally at dose 60 mg/kg when tested in 4 mice. Type of test: functional. The following applies: route intraperitoneal. Put shortly: as §1
Test [18] deals with Mus musculus. The test can be described thus: Anti-P388 Leukemia activity administered 50 mg/kg intraperitoneally, expressed as percent of the median survival time. Type of test: functional. The following applies: route intraperitoneal. The gist of the method: as §1
Test [19] can be described thus: Inhibitory selectivity against HCT/VP35 and HCT116 cell growth after 72 hr IC50 value for etoposide in the parenthesis. Type of test: functional, HCT-116. Put shortly: as §2
Test [20] concerns HCT-116. The experiment in a line: The inhibition concentration against etoposide sensitive HCT116 cell growth after 72 hours. It is filed as functional, cell-based. The following applies: Homo sapiens, HCT-116, 72 h. Put shortly:
as §3

Test [21] concerns Mus musculus. The test can be described thus: Anti-P388 Leukemia activity administered 200 mg/kg intraperitoneally, expressed as percent of the median survival time. Type of test: functional. The following applies: route intraperitoneal. Put shortly: as §1

Regarding `COc1cc([C@@H]2c3cc4c(cc3[C@@H](O[C@@H]3O[C@@H]5CO[C@@H](C)O[C@H]5[C@H](O)[C@H]3O)[C@H]3COC(=O)[C@H]23)OCO4)ccc1O`, the T/C in the test with Mus musculus [1] was 190; in the test with Mus musculus [5] it was 245. This compound also registered a Selectivity in [2] of 12.3. Also, the IC50 in the test on HCT-116 [3] amounted to 15.4 µg/mL (≈ 27.6 µM); in the test listed under Homo sapiens [4] it was 46.5 µg/mL (≈ 83.3 µM); in the test on HCT cell line [6], 5.4 µg/mL (≈ 9.67 µM); in the test with B16-F10 [7], 20.1 µg/mL (≈ 36 µM).
Take `COc1cc([C@@H]2c3cc4c(cc3[C@@H](O[C@@H]3O[C@@H]5CO[C@@H](C)O[C@H]5[C@H](O)[C@H]3O)[C@H]3COC(=O)[C@H]23)OCO4)cc(OC)c1O` [ETOPOSIDE]: the T/C in the test with Mus musculus [8] came to 447.
As for `COc1cc(OC)cc([C@@H]2c3cc4c(cc3[C@@H](O[C@@H]3O[C@@H]5CO[C@@H](C)O[C@H]5[C@H](O)[C@H]3O)[C@H]3COC(=O)[C@H]23)OCO4)c1`, the results for the T/C with Mus musculus [9] and in the test with Mus musculus [11] were 125 and 175, respectively. Further, the IC50 worked out at 45.5 µg/mL (≈ 79.5 µM) in the test listed under Homo sapiens [10], 25 µg/mL (≈ 43.7 µM) in the test with B16-F10 [12] and 3.4 µg/mL (≈ 5.94 µM) in the test with HCT cell line [13]. The same compound returned a Selectivity in [2] of 0.47.
With `COC1=CC([C@@H]2c3cc4c(cc3[C@@H](O[C@@H]3O[C@@H]5CO[C@@H](C)O[C@H]5[C@H](O)[C@H]3O)[C@H]3COC(=O)[C@@H]32)OCO4)=CC(=O)C1=O`, the “Max T/C” value with Mus musculus [14] is listed as >595. The T/C is reported as >621 in the test with Mus musculus [15] and 274 in the test with Mus musculus [5]. In addition, the LTS is reported as 3 in the test on Mus musculus [16] and 2 with Mus musculus [17].
`C[C@@H]1OC[C@H]2O[C@@H](O[C@@H]3c4cc5c(cc4[C@@H](c4ccc(O)cc4)[C@H]4C(=O)OC[C@@H]43)OCO5)[C@H](O)[C@@H](O)[C@@H]2O1`: the T/C was 145 in the test with Mus musculus [18] and 175 in the test with Mus musculus [21]. The IC50 worked out at 42.9 µg/mL (≈ 81.2 µM) in the test listed under Homo sapiens [10], 43.4 µg/mL (≈ 82.1 µM) in the test on B16-F10 [12], 85.1 µg/mL (≈ 161 µM) with HCT cell line [13] and 62.7 µg/mL (≈ 119 µM) with HCT-116 [20]. Moreover, the Selectivity in [19] is 1.4.
